Values after ≈ are worked out from the molar mass of the structure shown.
Legend:
[1] = tested on: Mycobacterium tuberculosis; assay: Antitubercular activity against Mycobacterium tuberculosis H37Rv P887 incubated for 1 to 9 days by inverted microscopic analysis; assay type: functional
Summary of the method: (§1)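 Bacteria immobilised in 0.5% agarose within microfluidic channels of a 96-well chip. Compound (0–632 μM; rifampicin 0–19.4 μM) supplied in Middlebrook 7H9 with 10% OADC and allowed to diffuse in. Incubated at 37 °C; channel boundary imaged by inverted microscopy (40×) at 1, 3, 5, 7 and 9 days. MIC90 taken as lowest concentration giving 90% growth inhibition. Triplicate.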

[2] = tested on: Mycobacterium tuberculosis; assay: Antitubercular activity against MDR Mycobacterium tuberculosis M22 incubated for 1 to 9 days by inverted microscopic analysis; assay type: functional; summary of the method: as §1
[3] = tested on: Mycobacterium tuberculosis; assay: Antitubercular activity against MDR Mycobacterium tuberculosis X23 incubated for 1 to 9 days by inverted microscopic analysis; assay type: functional
[4] = tested on: Mycobacterium tuberculosis; assay: Antitubercular activity against XDR Mycobacterium tuberculosis X24 incubated for 1 to 9 days by inverted microscopic analysis; assay type: functional; summary of the method: as §1
[5] = tested on: Mycobacterium tuberculosis; assay: Antitubercular activity against XDR Mycobacterium tuberculosis X59 incubated for 1 to 9 days by inverted microscopic analysis; assay type: functional; summary of the method: as §1
[6] = Lipophilicity, logP of the compound; assay type: physicochemical; conditions: octanol/water
[7] = biological target: Mitogen-activated protein kinase 3 (Homo sapiens) (UniProt P27361); assay: Binding affinity to human ERK1 expressed in Escherichia coli BL21 by fluorescence quenching based spectrofluorometric analysis
Mitogen-activated protein kinase 3 (Homo sapiens), sequence (P27361 whole entry): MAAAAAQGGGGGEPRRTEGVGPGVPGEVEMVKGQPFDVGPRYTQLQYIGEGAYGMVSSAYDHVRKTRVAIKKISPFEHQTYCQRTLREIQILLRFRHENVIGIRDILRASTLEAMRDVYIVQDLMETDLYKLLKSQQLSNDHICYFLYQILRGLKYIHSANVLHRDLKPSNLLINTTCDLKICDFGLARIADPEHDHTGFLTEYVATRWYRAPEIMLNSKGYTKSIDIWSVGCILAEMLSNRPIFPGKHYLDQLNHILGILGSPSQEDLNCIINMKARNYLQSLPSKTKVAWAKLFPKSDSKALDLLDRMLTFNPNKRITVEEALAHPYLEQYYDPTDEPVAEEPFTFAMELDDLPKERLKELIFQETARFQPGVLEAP
Summary of the method: (§2)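 C-terminally His6-tagged ERK1 or p38 MAPK expressed in E. coli and purified. Protein at 10 μM in 50 mM sodium phosphate, 100 mM NaCl, pH 8.0, titrated with ligand to 1:10 protein:ligand. Excitation 290 nm, emission 290–500 nm. Binding constant K derived from fluorescence quenching.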

[8] = biological target: MAP kinase p38 (Homo sapiens) (UniProt O15264+Q15759+Q16539+P53778); assay: Binding affinity to human C-terminally His-tagged p38 expressed in Escherichia coli BL21 by fluorescence quenching based spectrofluorometric analysis; summary of the method: as §2
[9] = tested on: Mycobacterium tuberculosis; assay: Antitubercular activity against Mycobacterium tuberculosis H37Rv ATCC 27294 incubated for 7 days by resazurin assay; assay type: functional; conditions: H37Rv ATCC 27294, 168 h

SMILES | MIC90 [1] [µM] | MIC90 [2] [µM] | MIC90 [3] [µM] | MIC90 [4] [µM] | MIC90 [5] [µM] | logP [6] | K [7] [×10⁴ /M] | K [8] [×10⁴ /M] | MIC [9] [µM]
COc1ccc(-c2oc3cc(O)cc(O)c3c(=O)c2O)cc1O [TAMARIXETIN] | 632 (≈ 200 µg/mL) | 632 (≈ 200 µg/mL) | 632 (≈ 200 µg/mL) | > 632 | > 632 | 1.86 | 6.31 | 4.64 | –
O=c1cc(-c2ccc(O)c(O)c2)oc2cc(O)cc(O)c12 [LUTEOLIN] | – | – | – | – | – | – | – | – | 827 (≈ 237 µg/mL)
